Broadly, the MIC is the smallest concentration in the dilution series that meets the test's criterion for growth inhibition. A high value points to a need for much substance. As usually defined, the IC50 is the concentration that inhibits the measured activity by half.

Here are results for seven molecules from ChEMBL document CHEMBL3580656, “Chrodrimanins I and J from the Antarctic Moss-Derived Fungus Penicillium funiculosum GWT2-24” (J Nat Prod, 2015).

The subject of one test is Escherichia coli. The test is described as follows: Antibacterial activity against Escherichia coli. Format: functional.
A further test has as its system Staphylococcus aureus. Description: Antibacterial activity against Staphylococcus aureus. Format: functional.
For a further test, the system named is Influenza A virus. Description: Antiviral activity against influenza A virus (A/Puerto Rico/8/34(H1N1)) infected in MDCK cells incubated for 48 hrs assessed as inhibition of virus-induced cytopathic effect by crystal violet staining assay. Format: functional, organism-based. The note with it: A/Puerto Rico/8/1934(H1N1). In a few lines: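 Ribavirin served as the positive control. The value is reported as an IC50 in μM.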
(Damage to the host cells serves as the signal in cytopathic effect assays.)

The test system of the next test is K562. Description: Cytotoxicity against human K562 cells by sulforhodamine B assay. Format: functional, cell-based. The essentials:
(§1)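 Four human lines tested (K562, HL-60, HeLa, A-549) with adriamycin as positive control. Potency is expressed as IC50.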
In general terms: Sulforhodamine B stains cellular protein and so reports cell mass.

A further test deals with A549. Description: Cytotoxicity against human A549 cells by sulforhodamine B assay. Format: functional, cell-based. The essentials: as §1
The test system of another test is HeLa. The test is described as follows: Cytotoxicity against human HeLa cells by sulforhodamine B assay. Format: functional, cell-based. The essentials:
as §1

A further test deals with HL-60. Description: Cytotoxicity against human HL60 cells by sulforhodamine B assay. Format: functional, cell-based. In a few lines:
as §1

Where only a bound is given, the exact number is not on record here.

In the case of `C[C@@H]1Cc2c3c(cc(O)c2C(=O)O1)O[C@@]1(C)[C@@H](O)C[C@H]2C(C)(C)[C@@H](O)CC[C@]2(C)[C@@H]1C3`, the MIC against Escherichia coli and in the test with Staphylococcus aureus was above 600 µg/mL in each case. Also, the half-inhibitory concentration (IC50) in the test on Influenza A virus is 57 µM; in the test on K562, above 50 µM; with A549, above 50 µM; in the test with HeLa, above 50 µM; with HL-60, above 50 µM.
For `CC1(C)C(=O)CC[C@@]2(C)[C@H]1CC[C@]1(C)Oc3cc(O)c4c(c3C[C@@H]21)C[C@@H](O)CC4=O`, the MIC in the test with Escherichia coli and in the test on Staphylococcus aureus was above 600 µg/mL each time. The half-maximal inhibitory concentration (IC50) in the test with Influenza A virus was above 200 µM; with K562, above 50 µM; in the test on A549 it was above 50 µM; in the test on HeLa it was above 50 µM; in the test with HL-60 it was above 50 µM.
Regarding `C[C@H]1OC(=O)c2c(O)cc3c(c2[C@H]1O)C[C@H]1[C@@]2(C)C=CC(=O)C(C)(C)[C@@H]2C[C@H](O)[C@]1(C)O3`, the MIC against Escherichia coli and with Staphylococcus aureus was above 600 µg/mL throughout. The IC50 in the test on Influenza A virus is above 200 µM; in the test with K562, above 50 µM; in the test on A549 it was above 50 µM; in the test on HeLa, above 50 µM; in the test with HL-60, above 50 µM.
With `CC1(C)C(=O)C=C[C@@]2(C)[C@H]1CC[C@]1(C)Oc3cc(O)c4c(c3C[C@@H]21)C[C@@H](O)CC4=O`, the minimum inhibitory concentration (MIC) against Escherichia coli and in the test on Staphylococcus aureus was above 600 µg/mL throughout. The IC50 was above 200 µM in the test on Influenza A virus; above 50 µM with K562; above 50 µM in the test on A549; above 50 µM with HeLa; above 50 µM with HL-60.
Turning to `CC(=O)O[C@@H]1c2c3c(cc(O)c2C(=O)O[C@@H]1C)O[C@@]1(C)[C@@H](O)C[C@H]2C(C)(C)C(=O)C=C[C@]2(C)[C@@H]1C3`, the MIC against Escherichia coli and in the test with Staphylococcus aureus was above 600 µg/mL each time. Moreover, the IC50 in the test with Influenza A virus is 55 µM; with K562 it was above 50 µM; with A549, above 50 µM; with HeLa it was above 50 µM; with HL-60, above 50 µM.
`C[C@@H]1Cc2c3c(cc(O)c2C(=O)O1)O[C@@]1(C)[C@@H](O)C[C@H]2C(C)(C)C(=O)CC[C@]2(C)[C@@H]1C3`: the MIC in the test with Escherichia coli and against Staphylococcus aureus was above 600 µg/mL each time. Moreover, the IC50 with Influenza A virus was above 200 µM; in the test with K562, above 50 µM; in the test on A549 it was above 50 µM; in the test with HeLa it was above 50 µM; with HL-60, above 50 µM.
For the molecule `C[C@@H]1Cc2c3c(cc(O)c2C(=O)O1)O[C@@]1(C)[C@@H](O)C[C@H]2C(C)(C)C(=O)C=C[C@]2(C)[C@@H]1C3`, the minimum inhibitory concentration (MIC) against Escherichia coli and against Staphylococcus aureus was above 600 µg/mL each time. For the same molecule, the IC50 was 21 µM in the test on Influenza A virus; above 50 µM in the test with K562; above 50 µM with A549; above 50 µM with HeLa; above 50 µM in the test on HL-60.
